An excerpt weighted towards active compounds, which were near 3.5% of everything screened.
RGS4 inh = inhibitors of human RGS4; P49798; HEK293 M3R/RGS4 inducible, Fluo-4 calcium flux; active compounds read high; triggered by carbachol at its EC20; B-score at 10 µM; 310,000 compounds, 0.45% hits;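 active means B-score, a plate-corrected calcium signal, over three deviations above library mean, with baseline fluorescence within five deviations of library mean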;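 further: RGS4 expression induced by doxycycline in cells with stable M3 receptor; B-score is computed from the integrated fluorescence ratio over baseline after carbachol; higher B-score means a larger calcium signal and so more RGS4 inhibition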
Target sequence (P49798 whole entry, looked up): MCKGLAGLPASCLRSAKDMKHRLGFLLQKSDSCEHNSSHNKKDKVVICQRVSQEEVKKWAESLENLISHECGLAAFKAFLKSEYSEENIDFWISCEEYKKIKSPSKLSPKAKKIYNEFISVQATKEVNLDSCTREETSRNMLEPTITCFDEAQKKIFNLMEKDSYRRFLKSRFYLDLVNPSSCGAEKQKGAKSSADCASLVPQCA
MrgX1 antag = antagonists of human MrgX1 receptor; Q96LB2; MRGX1-HEK293 calcium flux, Fluo-4, BAM8-22 antagonism; active compounds read low; B-score at 10 µM; 310,000 compounds, 1.3% hits; AID 588676;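 active means calcium-response B-score plate-corrected more than 3 library SD below zero, starting fluorescence within 5 deviations, no agonist response on first addition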;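 further: peak minus trough fluorescence over baseline after final BAM8-22 challenge near maximal dose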
Target sequence (Q96LB2 whole entry, looked up): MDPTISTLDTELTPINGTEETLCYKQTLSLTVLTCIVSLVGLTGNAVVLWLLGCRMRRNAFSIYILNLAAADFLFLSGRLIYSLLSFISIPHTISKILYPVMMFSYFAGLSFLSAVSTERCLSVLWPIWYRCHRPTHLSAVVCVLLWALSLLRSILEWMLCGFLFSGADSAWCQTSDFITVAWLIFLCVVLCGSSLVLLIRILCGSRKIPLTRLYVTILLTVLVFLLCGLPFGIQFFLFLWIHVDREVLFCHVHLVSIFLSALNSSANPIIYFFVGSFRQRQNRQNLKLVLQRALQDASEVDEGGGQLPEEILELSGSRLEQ
MrgX1 agonist = activates human MrgX1 receptor signaling; Q96LB2; MrgX1-HEK293 cells, Fluo-4 calcium fluorescence, agonist mode; active compounds read high; B-score at 10 µM; 310,000 compounds, 0.44% hits;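 active means calcium response B-score plate-corrected fluorescence ratio at least 3 library SD, with starting fluorescence B-score inside 5 SD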
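Material: HEK293 cells stably expressing human MrgX1 receptor | Quantity: 15,000 cells per well | Times: Cells plated overnight, dye loaded 0.5 h 37 °C, 0.5 h room temperature | Measured by: Kinetic Fluo-4 NW fluorescence of intracellular calcium | Control set: Positive and negative controls per plate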
MrgX1 PAM = allosterically activates human MrgX1 receptor signaling; B-score at 10 µM; 310,000 compounds, 0.63% hits; MrgX1-HEK293, Fluo-4 calcium flux, FDSS; active compounds read high; AID 588675;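 active means plate-corrected calcium response at least 3 library SD above typical, normal starting fluorescence, not activating the receptor alone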;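 further: compound read alongside a low EC10 to EC30 dose of BAM8-22 agonist; peak minus trough fluorescence over baseline measured at the second addition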
RGS4 pot = potentiators or activators of RGS4. HEK293 M3R/inducible RGS4, carbachol calcium flux Fluo4; active compounds read low. B-score at 10 µM. 310,000 compounds, 0.92% hits;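 active means B-score of the integrated calcium signal more than 4 SD below the library mean, with starting fluorescence not abnormally high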;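 further: negative B-score means reduced calcium response which marks RGS4 activation or potentiation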
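System – HEK293 FlpIn-TREx cells, stable M3R, doxycycline-inducible RGS4 · Reagent – ECmax carbachol challenge · Times – compound preincubation 20 min at room temperature before agonist · Technique – Fluo4 fluorescence kinetic imaging of calcium · Measure – B score of integrated Fluo4 ratio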
MrgX1 allo conf = confirmation of human MrgX1 receptor positive allosteric modulators. shares compounds with MrgX1 PAM. MrgX1-HEK293, Fluo-4 calcium fluorescence, FDSS. activation (ratio percentage), % at 10 µM. 1,200 compounds, 13% hits. AID 602413;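 active means ratio at least 3 SD above the weak peptide control, stable starting fluorescence, no direct agonism earlier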;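 further: compound followed by low BAM8-22 agonist challenge near EC20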
HEK293 Ca flux = MrgX1 antagonist counter-screen hit in parental HEK293 cells; shares compounds with MrgX1 antag; Fluo-4 calcium fluorescence, FDSS; fluorescence ratio F(max-min)/F0 at 10 µM; 4,000 compounds, 2% hits;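 active means duplicate-averaged calcium fluorescence ratio at least three times the standard deviation of buffer wells, a nonspecific response in parental cells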
HEK293 Ca counter = activity in parental HEK293 cells without MrgX1; shares compounds with MrgX1 antag; parental HEK293 calcium flux, Fluo-4 fluorescence ratio; active compounds read high; fluorescence ratio F(max-min)/F0 at 10 µM; 4,000 compounds, 0.4% hits; AID 624114;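 active means calcium fluorescence ratio, averaged over duplicates, at least 3 SD of the buffer-well ratio, meaning a nonspecific response in receptor-free cells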;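 further: untransfected parental HEK293 lacking MrgX1 used as counterscreen for MrgX1 allosteric activators; fluorescence change taken during the second addition on a kinetic imager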
HEK293 Ca cntr2 = counter-screen for MrgX1 activators: effect in parental HEK293 cells; shares compounds with MrgX1 antag; Fluo-4 calcium fluorescence (FDSS); active compounds read high; fluorescence ratio F(max-min)/F0 at 10 µM; 4,000 compounds, 8.7% hits; AID 624115;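 active means calcium fluorescence ratio at least three times the spread of buffer wells, meaning a non-specific response in parental cells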
Starred values were filed as active, the others as inactive; i = inactive; / = no result given.

SMILES | RGS4 inh | MrgX1 antag | MrgX1 agonist | MrgX1 PAM | RGS4 pot | MrgX1 allo conf | HEK293 Ca flux | HEK293 Ca counter | HEK293 Ca cntr2
Nc1nonc1-n1nnc(C(=O)N/N=C/c2cccc(F)c2)c1CN1CCCCCC1 | i | i | i | i | i | / | / | / | /
Cc1ccc(CN2CCN(Cc3cnc(C)[nH]3)CC2CCO)cc1 (stereo unspecified) | i | i | i | i | i | / | / | / | /
CN(C(=O)COC(=O)C1CCN(S(=O)(=O)c2cccs2)CC1)c1ccccc1 | i | i | i | i | i | / | / | / | /
O=C(O)c1ccc(N2N=C(c3ccccc3)CC2c2ccccc2)cc1 (stereo unspecified) | i | i | i | i | i | / | / | / | /
CCOc1ccccc1NC(=O)CSc1ccccc1 | i | i | i | 6.9* | i | i | i | i | i
O=c1[nH]c(-c2ccccc2)c(-c2ccccc2)o1 | i | i | i | i | i | / | / | / | /
CCCn1c(N)c(N(CCOC)C(=O)c2cccc(Cl)c2)c(=O)[nH]c1=O | i | i | i | i | i | / | / | / | /
CCOC(=O)c1c(-c2ccccc2)oc2ccc(OC(C)C(=O)O)cc12 (stereo unspecified) | i | i | i | 7.7* | i | i | i | i | i
O=C(c1ccc(Br)cc1)N(c1ccccn1)C1CCCCC1 | i | i | i | 19* | i | i | i | i | i
CCOC(=O)c1c(-c2ccc(C)s2)csc1N | i | i | i | 9.1* | i | i | i | i | i
CC1(C)CC2CC(C)(CN2S(=O)(=O)c2ccc(C(=O)Nc3cccc(S(=O)(=O)N4CCOCC4)c3)cc2)C1 (stereo unspecified) | i | i | i | i | i | / | / | / | /
COc1ccccc1NC(=O)NNC(=O)c1ccc2c(c1)NC(=O)C(C)(C)O2 | i | i | i | 20* | i | i | i | i | i
COc1ccc(S(=O)(=O)N2CCN(C(c3ccccc3)c3ccccc3)CC2)cc1NC(C)=O | i | i | i | i | i | / | / | / | /
COc1ccc(C2(C(=O)Nc3ccc(OC)cc3OC)CCCC2)cc1 | i | i | i | 12* | i | i | i | i | i
Cc1cc(O)c(C(=O)/C=C/c2ccc(Cl)cc2)c(=O)o1 | i | i | i | i | i | / | / | / | /
Oc1ccc(Oc2ncc(Cl)cc2Cl)cc1 | i | i | i | 8.8* | i | i | i | i | i
O=C(NNC(=O)c1ccccc1OCc1ccc(F)cc1)c1ccncc1 | i | i | i | i | i | / | / | / | /
COc1cccc(-n2c(C)cc(/C=C3/C(=N)N4C(=NC3=O)SN=C4S(C)(=O)=O)c2C)c1 | i | i | i | 32* | i | 2.0%* | i | i | i
NCc1ccccc1 | / | i | i | 13* | / | i | i | i | i
COCCNC(=O)CSc1nc(N)c(NC(=O)c2ccccc2F)c(=O)[nH]1 | i | i | i | i | i | / | / | / | /
Nc1nc(OCC(F)(F)F)cc(Oc2ccccc2F)n1 | i | i | i | 9.8* | i | i | i | i | i
COC(=O)C(NC(=O)CCc1c(C)nc2c(c(C)nn2-c2ccccc2)c1C)C(C)C (stereo unspecified) | i | i | i | i | i | / | / | / | /
Cc1cc(C(=O)CCl)c(C)n1Cc1ccco1 | i | i | i | 7* | i | i | i | i | i
C=C1CCC2[C@](C)(CO)[C@H](O)CC[C@@]2(C)[C@@H]1C/C=C1\C(=O)OC[C@H]1O (stereo partly specified) | i | i | i | i | i | / | / | / | /
COC(=O)c1ccc(Oc2nc(C)cc(Oc3ccccc3)n2)cc1 | i | i | i | 19* | i | 7.3%* | i | i | i
SMILES | RGS4 inh | MrgX1 antag | MrgX1 agonist | MrgX1 PAM | RGS4 pot | MrgX1 allo conf | HEK293 Ca flux | HEK293 Ca counter | HEK293 Ca cntr2
COC(=O)c1cc(C(=O)OC)n(Cc2ccc(F)cc2)c1C | i | i | i | 6.5* | i | i | i | i | i
COC(=O)C1Cc2ccccc2CN1C(=O)CCl (stereo unspecified) | i | i | i | 8.1* | i | i | i | i | i
COc1cc(-c2cc(C(=O)N(C)Cc3ccccc3)c3ccccc3n2)cc(OC)c1OC | i | i | i | i | i | / | / | / | /
O=C(NCCc1ccc(Cl)cc1)C1CCCN1C(=O)Nc1ccccc1 (stereo unspecified) | i | i | i | i | i | / | / | / | /
NC(=O)CC(NC(=O)c1ccc(Br)cc1)c1ccc(NC2CCCCCC2)c([N+](=O)[O-])c1 (stereo unspecified) | i | i | i | i | i | / | / | / | /
Cc1ccc(Nc2nnc(SCC3CCCCO3)s2)cc1 (stereo unspecified) | i | i | i | 8.5* | i | i | i | i | i
CCc1nc2ccccc2c(C(=O)NCc2ccccc2)c1C | i | i | i | 7* | i | i | i | i | i
Cc1ccccc1N1C(=O)C2C3C=CC(C2C1=O)N(C)C3=O (stereo unspecified) | i | i | i | i | i | / | / | / | /
Cc1ccccc1Oc1ncnc2oc(-c3ccccc3)cc12 | i | i | i | 18* | i | 44%* | i | i | i
CC1CC(OC(=O)CN2CCCCC2)CC(C)(C)C1 (stereo unspecified) | i | i | i | i | i | / | / | / | /
N#CC1=C(N)OC2=C(CCc3ccccc32)C1c1ccccc1 (stereo unspecified) | i | i | i | 9.7* | i | i | i | i | i
CC(=O)/C(=C(/O)c1ccccc1)c1nc2ccccc2[nH]1 | i | i | i | 12* | i | i | i | i | i
O=S(=O)(c1ccccc1)N(CC(O)COc1ccccc1)c1ccccc1 (stereo unspecified) | i | i | i | 7.8* | i | i | i | i | i
NC(=S)Nc1cccc2[nH]ccc12 | i | i | i | i | i | / | / | / | /
COc1cccc(/C=C/C(=O)NNC(=O)c2cc(C)oc2C)c1 | i | i | i | i | i | / | / | / | /
